This passage reports Expression and Activity results from ChEMBL document CHEMBL1124730, “Acid-stable 2'-fluoro purine dideoxynucleosides as active agents against HIV” (1990).

Active and inactive are the calls of the source. The rule behind the calls is not given here.

The subject of test [1] is H9. Briefly: Percentage of gag protein expression using H9 cells at 200 uM on 7th day. Format: functional, Homo sapiens. The method, boiled down:
(§1)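 H9 cells (105) were infected with HIV-1 (500 virus particles per cell) and cultured without or with drug at the stated concentration. On days 7, 10 and 12, the percentage of cells expressing HIV-1 p24 gag protein was scored by indirect immunofluorescence with murine monoclonal antibody M26.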

For test [2], the system named is H9. Briefly: Percentage of gag protein expression using H9 cells at 5 uM on 10th day. Format: functional, Homo sapiens. In short, it runs like this: as §1
Test [3] has as its system H9. Briefly: Percentage of gag protein expression using H9 cells at 5 uM on 12th day. The class given is functional, Homo sapiens. The method, boiled down:
as §1

Test [4] has as its system H9. The test can be described thus: Percentage of gag protein expression using H9 cells at 5 uM on 7th day. Format: functional, Homo sapiens. The method, boiled down: as §1
Test [5] deals with H9. Briefly: Percentage of gag protein expression using H9 cells at 50 uM on 10th day. Format: functional, Homo sapiens. In short, it runs like this: as §1
Test [6] concerns H9. Briefly: Percentage of gag protein expression using H9 cells at 50 uM on 12th day. Format: functional, Homo sapiens. The method, boiled down:
as §1

The test system of test [7] is H9. The test can be described thus: Percentage of gag protein expression using H9 cells at 20 uM on 7th day. The class given is functional, Homo sapiens. In short, it runs like this: as §1
Test [8] deals with H9. Briefly: Percentage of gag protein expression using H9 cells at 200 uM on 10th day. The class given is functional, Homo sapiens. The method, boiled down:
as §1

Test [9] deals with H9. Briefly: Percentage of gag protein expression using H9 cells at 200 uM on 12th day. Format: functional, Homo sapiens. In short, it runs like this:
as §1

The test system of test [10] is H9. The test can be described thus: Percentage of gag protein expression using H9 cells at 50 uM on 7th day. Format: functional, Homo sapiens. The method, boiled down: as §1
Test [11] deals with H9. Briefly: Percentage of gag protein expression using H9 cells at 0 uM on 7th day. Format: functional, Homo sapiens. The method, boiled down:
as §1

Test [12] deals with H9. Briefly: Percentage of gag protein expression using H9 cells at 100 uM on 10th day. The class given is functional, Homo sapiens. In short, it runs like this: as §1
The subject of test [13] is H9. Briefly: Percentage of gag protein expression using H9 cells at 100 uM on 12th day. Format: functional, Homo sapiens. The method, boiled down: as §1
Test [14] deals with H9. The test can be described thus: Percentage of gag protein expression using H9 cells at 100 uM on 7th day. The class given is functional, Homo sapiens. The method, boiled down: as §1
Test [15] concerns H9. The test can be described thus: Percentage of gag protein expression using H9 cells at 20 uM on 10th day. Format: functional, Homo sapiens. The method, boiled down: as §1
In test [16] the test system is H9. The test can be described thus: Percentage of gag protein expression using H9 cells at 20 uM on 12th day. The class given is functional, Homo sapiens. The method, boiled down:
as §1

Test [17] concerns H9 (Homo sapiens). Briefly: Percentage of gag protein expression using H9 cells at 0 uM on 10th day.
In test [18] the test system is H9 (Homo sapiens). The test can be described thus: Percentage of gag protein expression using H9 cells at 0 uM on 12th day.
Test [19] concerns Human immunodeficiency virus 1. Briefly: Ability to protect CD4+ ATH8 cells from cytopathogenic effects of HIV-1; Inactive. The settings on record: ATH-8. The class given is functional, organism-based. (Cytopathic effects are the visible damage that an infection or toxin causes in cultured cells.)
Test [20] has as its system Human immunodeficiency virus 1. Briefly: Ability to protect CD4+ ATH8 cells from cytopathogenic effect of HIV-1; Active. Format: functional, organism-based. The settings on record: ATH-8.
The test system of test [21] is Human immunodeficiency virus 1. Briefly: Ability to protect CD4+ ATH8 cells from cytopathogenic effects of HIV-1; No effect. The class given is functional, organism-based. As to conditions: ATH-8.

Take `Nc1ncnc2c1ncn2[C@@H]1O[C@H](CO)C[C@@H]1F` [LODENOSINE]: the Expression was determined as 0% in the test on H9 [1]; 73% in the test with H9 [2]; 66% in the test with H9 [3]; 58% in the test on H9 [4]; 20% in the test with H9 [5]; 19% in the test with H9 [6]. Further, the Expression was 61% in the test with H9 [7]; 0% in the test on H9 [8]; 0% in the test with H9 [9]; 18% in the test with H9 [10]; 79% in the test with H9 [11]; 34% in the test with H9 [12]. The Expression came out at 50% in the test on H9 [13]; 10% in the test with H9 [14]; 37% with H9 [15]; 53% with H9 [16]; 71% with H9 (Homo sapiens) [17]; 79% in the test with H9 (Homo sapiens) [18].
For `Nc1ncnc2c1ncn2[C@@H]1O[C@H](CO)C[C@H]1F`, in test [19], the result was inactive.
In the case of `OCC1CC(F)C(n2cnc3c(O)ncnc32)O1` (stereo unspecified), the result in [20] was Active. Further, the Expression in the test on H9 [1] is on record as 7%; in the test on H9 [2], 82%; with H9 [3], 61%; in the test with H9 [4], 54%; with H9 [5], 24%; with H9 [6], 57%. For the same compound, the Expression in the test with H9 [7] is 58%; in the test with H9 [8] it was 10%; in the test on H9 [9], 60%; with H9 [10], 23%; with H9 [11], 76%; in the test on H9 [12], 12%. Moreover, the Expression with H9 [13] was 53%; in the test on H9 [14], 34%; in the test with H9 [15], 52%; with H9 [16] it was 61%; with H9 (Homo sapiens) [17], 71%; in the test on H9 (Homo sapiens) [18] it was 74%.
In the case of `Nc1ncnc2c1ncn2[C@H]1CC[C@@H](CO)O1`, the result in test [21] was inactive. In addition, the Expression in the test with H9 [1] is 0%; in the test on H9 [2], 48%; in the test with H9 [3] it was 86%; with H9 [4] it was 48%; in the test on H9 [5], 0%; with H9 [6] it was 2%. In addition, the Expression came to 1% in the test with H9 [7]; 0% with H9 [8]; 0% in the test on H9 [9]; 0% with H9 [10]; 79% in the test on H9 [11]; 0% with H9 [12]. The Expression is recorded as 0% in the test with H9 [13]; 0% in the test on H9 [14]; 0% in the test on H9 [15]; 8% with H9 [16]; 70% in the test on H9 (Homo sapiens) [17]; 84% in the test with H9 (Homo sapiens) [18].
Turning to `O=c1[nH]cnc2c1ncn2[C@H]1CC[C@@H](CO)O1` [DIDANOSINE], the result in [20] was Active. Also, the Expression in the test on H9 [1] amounted to 0%; with H9 [2], 53%; with H9 [3] it was 74%; with H9 [4], 73%; with H9 [5] it was 0%; in the test with H9 [6], 3%. The Expression in the test on H9 [7] is recorded as 9%; with H9 [8], 0%; with H9 [9] it was 0%; with H9 [10] it was 0%; with H9 [11], 76%; in the test on H9 [12] it was 0%. The Expression in the test with H9 [13] is recorded as 0%; with H9 [14], 0%; in the test with H9 [15], 30%; in the test with H9 [16], 48%; in the test with H9 (Homo sapiens) [17] it was 73%; with H9 (Homo sapiens) [18], 83%.
